Values after ≈ are worked out from the molar mass of the structure shown.

The first test deals with Mycobacterium tuberculosis. The experiment in a line: Antitubercular activity against Mycobacterium tuberculosis harboring DprE1 C387S mutant assessed as reduction in bacterial growth incubated for 14 days. The format is functional. To be noted: time 14 day. The essentials: (§1)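 Strains were H37Rv, the fluoroquinolone-resistant GyrA G88C mutant, and the dprE1 P116S and C387S mutants. All were cultured in standard Middlebrook 7H9 with ADC supplement.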
As for `O=C(NCCc1ccc(C(F)(F)F)cc1)c1c[nH]c2c([N+](=O)[O-])cc(C(F)(F)F)cc2c1=O`, the MIC90 (in general, an inhibitory concentration at the 90% level, which refers to growth in some studies and to a panel of isolates in others) came out at 54.2 µM (≈ 25.7 µg/mL).
Take `O=C(NCCc1ccc(F)cc1)c1c[nH]c2c([N+](=O)[O-])cc(C(F)(F)F)cc2c1=O`: the MIC90 is greater than 62 µM.
For `O=C(NCCc1ccc(Cl)cc1)c1c[nH]c2c([N+](=O)[O-])cc(C(F)(F)F)cc2c1=O`, the MIC90 worked out at 44.8 µM (≈ 19.7 µg/mL).
For `NNC(=O)c1ccncc1` [ISONIAZID], the MIC90 came out at 3.3 µM (≈ 0.453 µg/mL).
Turning to `COc1c(N2C[C@@H]3CCCN[C@@H]3C2)c(F)cc2c(=O)c(C(=O)O)cn(C3CC3)c12` [MOXIFLOXACIN], the MIC90 was determined as 0.05 µM (≈ 0.0201 µg/mL).

The subject of a further test is Mycobacterium tuberculosis. Put plainly: Antitubercular activity against Mycobacterium tuberculosis harboring DprE1 p116S mutant assessed as reduction in bacterial growth incubated for 14 days. The format is functional. To be noted: time 14 day. The gist of the method:
as §1
On to `O=C(NCCc1ccc(C(F)(F)F)cc1)c1c[nH]c2c([N+](=O)[O-])cc(C(F)(F)F)cc2c1=O`, for which the MIC90 stood at 0.5 µM (≈ 0.237 µg/mL).
Take `O=C(NCCc1ccc(F)cc1)c1c[nH]c2c([N+](=O)[O-])cc(C(F)(F)F)cc2c1=O`: the MIC90 came to 1 µM (≈ 0.423 µg/mL).
With `O=C(NCCc1ccc(Cl)cc1)c1c[nH]c2c([N+](=O)[O-])cc(C(F)(F)F)cc2c1=O`, the MIC90 was 17 µM (≈ 7.48 µg/mL).
In the case of `NNC(=O)c1ccncc1` [ISONIAZID], the MIC90 worked out at 2 µM (≈ 0.274 µg/mL).
Still for that read-out and setting: with `COc1c(N2C[C@@H]3CCCN[C@@H]3C2)c(F)cc2c(=O)c(C(=O)O)cn(C3CC3)c12` [MOXIFLOXACIN] the figure was 0.1 µM (≈ 0.0401 µg/mL).

The test system of a further test is Mycobacterium tuberculosis. Put plainly: Antitubercular activity against moxifloxacin-resistant Mycobacterium tuberculosis assessed as reduction in bacterial growth incubated for 14 days. The format is functional. To be noted: 336 h, time 14 day. The essentials: as §1
Take `O=C(NCCc1ccc(C(F)(F)F)cc1)c1c[nH]c2c([N+](=O)[O-])cc(C(F)(F)F)cc2c1=O`: the MIC90 was found to be 0.9 µM (≈ 0.426 µg/mL).
Still for that read-out and setting: with `O=C(NCCc1ccc(F)cc1)c1c[nH]c2c([N+](=O)[O-])cc(C(F)(F)F)cc2c1=O` the figure was 1.9 µM (≈ 0.804 µg/mL); with `O=C(NCCc1ccc(Cl)cc1)c1c[nH]c2c([N+](=O)[O-])cc(C(F)(F)F)cc2c1=O`, 1.9 µM (≈ 0.836 µg/mL); with `NNC(=O)c1ccncc1` [ISONIAZID], 3.6 µM (≈ 0.494 µg/mL).
On the same count and under the same terms, as for `COc1c(N2C[C@@H]3CCCN[C@@H]3C2)c(F)cc2c(=O)c(C(=O)O)cn(C3CC3)c12` [MOXIFLOXACIN], the figure is 6.3 µM (≈ 2.53 µg/mL).

The values above are taken from ChEMBL document CHEMBL5620388, “Quinolone analogues of benzothiazinone: Synthesis, antitubercular structure-activity relationship and ADME profiling” (Eur J Med Chem, 2023).
